# Screens deposited in PubChem BioAssay by SRMLSC.
# The list is not random: actives were taken first. Their share in the collection is about 2.6%.
# BB579 growth dn: reduces growth of yeast BB579 in restrictive medium; S. cerevisiae BB579 growth, OD615, 48 h; inhibition, % at 10 µM; actives 0.51% (n = 140,000); AID 804;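 active means inhibition above a set limit, 3 SD over the mean compound inhibition, cut at about 44% in these data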
#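 System: DeaD yeast strain BB579; buffer or medium: CSMM-D dextrose restrictive medium; technique: OD at 615 nm; schedule: 4 h cell preincubation, 48 h compound exposure, 30 °C humidified; doses: single 10 µM dose; controls: amphotericin B 10 µg/mL, positive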
# RAM inhibit: blocks the yeast RAM network | AID 868 | actives 1.8% (n = 190,000) | S. cerevisiae dse1pr::URA3 reporter, 5-FOA growth OD615, 2 d; analog-sensitive cbk1-as2 kinase mutant strain | inhibition, % at 50 µM;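 active means inhibition above a set limit, 3 SD over mean compound inhibition, cut at about 8.4% in these data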;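 further: inhibition rescues growth on 5-FOA so higher OD means more RAM inhibition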
# Yeast life ext: extends the lifespan of yeast; S. cerevisiae growth with nicotinamide, OD615; deaD strain in restrictive glucose medium; inhibition of the nicotinamide effect, % at 10 µM; actives 0.68% (n = 130,000);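 active means inhibition above a set limit, placed 3 SD over the median of all compounds, cut at about 26% in these data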
#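 System: DeaD-strain S. cerevisiae / Buffer or medium: CSMM-D, restrictive glucose (dextrose) synthetic minimal medium / Probe or stimulus: nicotinamide, 1.5 mM, co-present with compound / Compound: one concentration, 10 µM, DMSO 0.25% / Incubation: 48 h compound exposure at 30 °C, humidified / Technique: optical density (absorbance) at 615 nm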
# RAM 5-FOA: restores 5-FOA growth of efflux-deficient yeast | shares compounds with RAM inhibit | S. cerevisiae efflux-deficient reporter strain, 5-FOA growth OD615, 2 days | max inhibition, % | 1,200 tested, under 10 active; call rule not given here
# A number is an active result; i = inactive; nt = not tested or not shown.
SMILES,BB579 growth dn,RAM inhibit,Yeast life ext,RAM 5-FOA
CCn1c2ccccc2c2cc(NC(=O)c3cc(OC)c(OC)c(OC)c3)ccc21,i,12,i,i
COc1cccc2c1C(=O)C=C(C)C2=O,i,i,i,nt
COc1cc(CC(=O)OCC(=O)N2CC(=O)Nc3ccccc32)cc(OC)c1OC,nt,i,nt,nt
Cc1cc(C)cc(NC(=O)c2c(C)nc3ccccn23)c1,nt,i,nt,nt
CCOC(=O)C1CCCN(c2ccc(NC(=O)c3snc4c(=O)[nH]cnc34)cc2)C1 (stereo not drawn),i,i,i,nt
O=C(COC(=O)c1ccccc1-c1nc2ccccc2s1)Nc1ccccc1C(F)(F)F,i,15,i,i
Cc1ccc(-c2ccc(C(=O)NCc3ccccc3)o2)c2ccccc12,i,12.5,i,i
COc1ccccc1C(NC(=O)C1CCCCC1)c1c(O)ccc2ccccc12 (stereo not drawn),i,12,i,i
COc1cccc(-n2c(Cc3cc(=O)[nH]c(=O)[nH]3)nnc2SCc2cccc(C(F)(F)F)c2)c1,nt,i,nt,nt
C=C(C)Cn1c(-c2ccncc2)n[nH]c1=S,nt,i,nt,nt
O=C(NNC(=O)C1CCN(c2ncccn2)CC1)c1ccncc1,nt,i,nt,nt
CN=C(Nc1cccc(Cl)c1)SC1CC(=O)N(c2ccc(OC)cc2)C1=O (stereo not drawn),nt,i,nt,nt
CCOc1ccc(-c2c(C(=O)N/N=C/c3ccc(OC)cc3)nnn2-c2nonc2N)cc1,i,12,i,i
O=C(O)CC1S/C(=N/N=C/c2ccc(Br)cc2)N(c2ccccc2)C1=O (stereo not drawn),nt,12.9,nt,i
CCN(C(=O)c1ccccc1)c1ccc([N+](=O)[O-])cc1,i,i,i,nt
O=[N+]([O-])c1ccccc1Sc1nccn1Cc1ccccc1,i,i,i,nt
CCCCc1ccc(-c2csc(/C(C#N)=C\c3ccco3)n2)cc1,i,15,i,i
CCC(=O)NC(c1ccccc1Cl)c1c(O)ccc2ccccc12 (stereo not drawn),i,i,i,nt
COc1ccc(C2CC(c3cccs3)=NN2c2ccc(C=O)cc2)cc1 (stereo not drawn),i,i,i,nt
CCn1c(C(=O)NCc2cccnc2)cc2sc(Cl)cc21,i,i,i,nt
OC(c1ccccn1)(c1ccccn1)c1ccccn1,i,i,i,nt
c1ccc(COc2ccc(OCCn3cncn3)cc2)cc1,i,i,i,nt
CCOC(=O)Cc1ccc(NCc2ccc(Cl)cc2)cc1,nt,i,nt,nt
CC(=O)N1CCN(C(=O)CSc2nc3c(cnn3-c3ccccc3)c(=O)[nH]2)CC1,i,i,i,nt
C=CCOc1ccccc1CNCc1cccnc1,i,i,i,nt
SMILES,BB579 growth dn,RAM inhibit,Yeast life ext,RAM 5-FOA
CCC(=O)N1CCc2cc(S(=O)(=O)NC(Cc3ccccc3)C(=O)NC3CCCCC3)ccc21 (stereo not drawn),i,14,i,i
CNC(=S)N(CCc1ccc(OC)c(OC)c1)Cc1cc2c(C)cc(C)cc2[nH]c1=O,i,16,i,i
CN=C(C)c1c(O)c2ccccc2oc1=O,i,i,i,nt
CCCn1c2c(c(O)c(C(=O)NC)c1=O)CCCC2,i,i,i,nt
COc1ccc(C(=O)/C=C/c2cn(CC(O)CN3CCOCC3)c3ccccc23)cc1 (stereo not drawn),i,i,i,nt
COC(=O)CSc1nc2[nH]ncc2c(=O)[nH]1,nt,i,nt,nt
CC(=O)/C(=C/c1ccccc1)C(=O)Nc1ccccc1C,nt,i,nt,nt
C=C(C)Cn1c(C)cc(C)c(S(=O)(=O)c2cccc(C)c2)c1=O,nt,i,nt,nt
CN(C)/C=C/C(=O)c1ccc(N2CCN(c3ncc(C(F)(F)F)cc3Cl)CC2)cc1,i,i,i,nt
CCCCCCNS(=O)(=O)c1nc2nc(C)cc(C)n2n1,i,i,i,nt
COCCNC(=S)NNc1ccccc1[N+](=O)[O-],nt,i,nt,nt
COc1cccc(CNC(=O)C(C(=O)NCc2cccc(OC)c2)c2ncc(C(F)(F)F)cc2Cl)c1,nt,i,nt,nt
O=C(O)Cc1sc(-c2ccccc2Cl)nc1-c1ccccc1,nt,i,nt,nt
Cc1cc(C)nc(NS(=O)(=O)c2ccc(NC(=S)NC(=O)c3cccnc3)cc2)n1,nt,i,nt,nt
CCCCn1c(SCC(=O)Nc2cc(C)[nH]n2)nc2ccsc2c1=O,i,i,i,nt
O=C(OCc1cnc(Cl)s1)c1ccccc1Cl,i,i,i,nt
COc1cc2c(cc1NC(=O)C(C)Sc1ccc(C)cc1)oc1ccccc12 (stereo not drawn),i,14,i,i
COc1cc(/C=C/C(=O)c2ccc(C)cc2)ccc1OCC#N,i,13.3,i,i
CCOc1ccc(N2C(=O)/C(=C/c3ccccc3)N=C2SC)cc1,nt,i,nt,nt
COc1ccc2c(c1)c1nnc(SCC(=O)N3C(C)CCCC3C)nc1n2C (stereo not drawn),i,i,i,nt
Cc1cccc(C)c1NC(=O)CC(NCCc1ccccc1)C(=O)O (stereo not drawn),i,i,i,nt
CCOc1ccc(NS(=O)(=O)c2ccc(NS(C)(=O)=O)cc2)cc1,i,i,i,nt
CCCC(=O)Nc1ccccc1-c1nnn(CC(=O)Nc2ccc(OC)cc2)n1,i,i,i,nt
CC1CCCN(S(=O)(=O)c2coc(C(N)=O)c2)C1 (stereo not drawn),i,i,i,nt
Fc1ccc(CO/N=C2\CCCc3nonc32)cc1,nt,i,nt,nt
SMILES,BB579 growth dn,RAM inhibit,Yeast life ext,RAM 5-FOA
CCOC(=O)c1c(NC(=S)Nc2ccc(OC)cc2)sc2c1CCCCC2,i,15,i,i
Cc1cc([N+](=O)[O-])c2c(c1C)C1C=CCC1C(c1ccccn1)N2 (stereo not drawn),nt,i,nt,nt
O=C(NC1CCCc2ccccc21)C(Cc1ccccc1)NS(=O)(=O)c1cccs1 (stereo not drawn),i,i,i,nt
O=C(CSc1nnc(-c2ccccc2Br)o1)N1CCc2ccccc2C1,i,17.1,i,i
O=C(NCc1ccc2c(c1)OCO2)c1cc(-c2ccccn2)nc2ccccc12,nt,13.7,nt,i
COc1ccc(C(=O)C2CCCN(C(=O)c3ccc4cc[nH]c4c3)C2)c(C)c1 (stereo not drawn),nt,i,nt,nt
O=C(CSc1nc2c(cnn2-c2ccccc2)c(=O)[nH]1)N1N=C(c2cccs2)CC1c1ccc(F)cc1 (stereo not drawn),i,12.5,i,i
CC(C)(C)OC(=O)COc1cc(O)c2c(=O)cc(-c3ccccc3)oc2c1,i,11.6,i,i
O=C(Cc1cccs1)N/N=C\c1ccc([N+](=O)[O-])s1,nt,i,nt,nt
CCOc1ccc2nc(NC(=O)CSc3nc(-c4ccccc4)c(C#N)c(=O)[nH]3)sc2c1,nt,14.1,nt,i
COc1ccccc1NS(=O)(=O)c1ccc2oc(SCc3ccc(F)cc3)nc2c1,i,14,i,i
Cc1ccc(N2N=C(c3ccc(F)cc3)CC2c2ccco2)cc1 (stereo not drawn),nt,12,nt,i
Cc1ccc(-c2cccc(C(=O)NCCc3ccccc3)n2)c2ccccc12,i,13.8,i,i
COc1ccc(C(=O)/C=C/c2ccc(OC)c(COc3ccccc3F)c2)cc1,i,18.8,i,i
Cc1ccccc1NCc1nnc2n1CCCCC2,nt,i,nt,nt
O=c1oc2ccccc2cc1-c1ccc(O)cc1,i,i,i,nt
